Screens as filed in PubChem BioAssay.
TRPC6 inhibitor: mouse TRPC6 channel inhibition; Q61143; HEK293-TRPC6, membrane potential dye, ACh-evoked depolarization; stronger effect = lower value; B-score at 10 µM; 310,000 tested, 1.1% active; AID 2553;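 active = B-score under library mean minus 3 SD, initial fluorescence not abnormally high, positive integrated signal ratio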;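 also: B-score derived from integrated fluorescence ratio over the kinetic read; more negative B-score means stronger inhibition of depolarization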
TRPC4 block: TRPC4 (mouse) channel inhibition | Q9QUQ5 | HEK293 TRPC4beta/mu-opioid, DAMGO-evoked Fluo4 calcium flux; stronger effect = lower value | B-score at 10 µM | 300,000 tested, 0.39% active | AID 2247;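 active = B-score over 3 SD under the library average, no early fluorescence shift, positive overall ratio signal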
Target sequence (Q9QUQ5 whole entry, looked up): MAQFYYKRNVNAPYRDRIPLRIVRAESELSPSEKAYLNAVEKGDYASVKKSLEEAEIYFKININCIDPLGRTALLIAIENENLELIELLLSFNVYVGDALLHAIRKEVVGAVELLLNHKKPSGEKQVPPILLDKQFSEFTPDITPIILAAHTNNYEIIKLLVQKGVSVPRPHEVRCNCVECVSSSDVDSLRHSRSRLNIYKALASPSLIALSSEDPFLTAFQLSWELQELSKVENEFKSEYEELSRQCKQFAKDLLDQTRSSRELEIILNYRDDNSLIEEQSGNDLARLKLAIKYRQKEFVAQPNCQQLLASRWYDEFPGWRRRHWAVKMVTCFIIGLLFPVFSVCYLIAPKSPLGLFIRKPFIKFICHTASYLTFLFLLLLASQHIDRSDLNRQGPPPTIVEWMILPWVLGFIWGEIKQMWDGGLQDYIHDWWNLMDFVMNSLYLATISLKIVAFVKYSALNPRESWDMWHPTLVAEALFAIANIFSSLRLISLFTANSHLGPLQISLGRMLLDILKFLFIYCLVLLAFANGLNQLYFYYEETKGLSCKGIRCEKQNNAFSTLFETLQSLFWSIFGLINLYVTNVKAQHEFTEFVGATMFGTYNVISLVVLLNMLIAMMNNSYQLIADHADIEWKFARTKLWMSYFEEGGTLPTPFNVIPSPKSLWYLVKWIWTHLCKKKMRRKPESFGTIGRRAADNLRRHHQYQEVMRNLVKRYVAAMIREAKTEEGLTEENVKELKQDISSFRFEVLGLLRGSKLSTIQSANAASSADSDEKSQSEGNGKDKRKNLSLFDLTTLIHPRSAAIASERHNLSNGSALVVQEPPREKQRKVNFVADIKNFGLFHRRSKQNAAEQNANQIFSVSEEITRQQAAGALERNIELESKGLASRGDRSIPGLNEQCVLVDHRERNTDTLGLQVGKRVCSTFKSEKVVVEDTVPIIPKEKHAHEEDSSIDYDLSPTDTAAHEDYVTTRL
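Assay system – HEK293 line stably carrying TRPC4beta and mu-opioid receptor · Doses – single dose · Detection – Fluo4 calcium-dye fluorescence, kinetic read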
TRPC4 PAM: allosterically enhances the mouse TRPC4 cation channel. HEK293 TRPC4beta/mu-opioid, DAMGO EC20, Fluo-4 Ca2+ flux; stronger effect = higher value. B-score at 10 µM. 310,000 tested, 0.42% active;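 active = B-score of calcium response area above 5 SD of library B-scores, with initial fluorescence ratio within 5 SD of library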;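 also: B-score of integrated fluorescence ratio over time as area under calcium response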
TRPC6 activator: activates the mouse TRPC6 cation channel. Q61143. HEK293-TRPC6 membrane potential dye fluorescence; stronger effect = higher value. B-score at 10 µM. 310,000 tested, 0.13% active. AID 2550;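 active = B-score of the integrated fluorescence ratio above library mean plus 3 SD, and starting fluorescence ratio within library mean plus 5 SD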;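 also: higher score means more depolarization so channel activation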
TRPC4 act: TRPC4 (mouse) channel activation; HEK293 TRPC4beta/mu-opioid, Fluo4 calcium fluorescence; stronger effect = higher value; B-score at 10 µM; 310,000 tested, 0.49% active; AID 2237;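 active = B-score above 5 SD of library B-scores, and initial fluorescence ratio not above library mean plus 5 SD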;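 also: positive B-score marks a calcium rise read as TRPC4 activation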
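Technique: kinetic Fluo4 calcium fluorescence; Test system: TRPC4beta and mu-opioid receptor HEK293 stable cells; Measure: B-scored integrated calcium fluorescence ratio; Benchmarks: low control buffer alone, high control maximal DAMGO; Schedule: 45 min room-temperature Fluo4 loading, 110 s read.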
HEK293 MPD ctr: checks TRPC6 modulator effects in parental HEK293 cells | shares compounds with TRPC6 inhibitor | membrane potential dye fluorescence | membrane potential signal change, % at 10 µM | 2,400 tested, 51% active | AID 488924;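 active = membrane potential signal moves up or down beyond 5 SD from buffer-only wells, on both duplicate plates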
HEK293 MPD ctr 2: parental HEK293 nonspecific activity of TRPC6 modulators, second screen | membrane potential dye fluorescence; after compound, maximal acetylcholine stimulation | 2,400 tested, 14% active | shares compounds with TRPC6 inhibitor | AID 488926 | inhibition, % at 10 µM;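 active = membrane potential signal drops by more than 5 SD from the mean control signal, in both duplicate plates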;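 also: plate controls were acetylcholine ECmax control wells for no effect and buffer only wells for full effect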
TRPC4/MOR mod: selectivity of TRPC6 modulators against mouse TRPC4; shares compounds with TRPC6 inhibitor; HEK293 TRPC4/mu-opioid, membrane potential fluorescence; percent change from control (negative = decrease, positive = increase), % at 10 µM; 2,400 tested, 69% active; AID 488927;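 active = membrane potential signal moved up or down beyond 5 SD of buffer control wells, in both duplicate plates, actives on both sides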;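 also: plate controls were assay buffer wells for no effect and DAMGO maximal-effect wells for full effect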
TRPC4 ctr inh 2: mouse TRPC4 off-target activity of TRPC6 modulators, second screen | shares compounds with TRPC6 inhibitor | HEK293 TRPC4/mu-opioid, membrane potential dye fluorescence; stimulated with maximal-effect DAMGO | inhibition, % at 10 µM | 2,400 tested, 55% active | AID 488928;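 active = drop in membrane potential signal beyond 5 SD of the control wells in both duplicate plates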;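 also: TRPC4 counter screen for TRPC6 hits run under conditions tuned for TRPC6 not TRPC4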
TRPC6 inh conf: mouse TRPC6 inhibitor confirmation; shares compounds with TRPC6 inhibitor; HEK293-TRPC6, membrane potential dye, ACh-evoked depolarization; inhibition, % at 10 µM; 3,300 tested, 43% active; AID 488960;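 active = fluorescence ratio falls more than 5 SD below the full-stimulation control mean, in both duplicate runs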;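 also: integrated fluorescence ratio of peak minus minimum over baseline after agonist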
TRPC6 act confirm: mouse TRPC6 activator confirmation; shares compounds with TRPC6 inhibitor; HEK293-TRPC6 membrane potential dye fluorescence, FDSS; activation, % at 10 µM; 2,800 tested, 11% active; AID 488961;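 active = ratio signal rise beyond 5 SD above unstimulated control wells' mean, seen in both duplicate runs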;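 also: plate controls were buffer EC0 wells for no effect and acetylcholine ECmax response for full effect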
* marks the source's active call; other numbers are inactive results; i = inactive; / = no result given. An excerpt weighted towards active compounds, which were near 2.3% of everything screened.

SMILES | TRPC6 inhibitor | TRPC4 block | TRPC4 PAM | TRPC6 activator | TRPC4 act | HEK293 MPD ctr | HEK293 MPD ctr 2 | TRPC4/MOR mod | TRPC4 ctr inh 2 | TRPC6 inh conf | TRPC6 act confirm
O=C(O)C1CCC(Cn2c(SCc3cc(=O)n4cc(Cl)ccc4n3)nc3ccsc3c2=O)CC1 (stereo not drawn) | i | i | i | i | i | / | / | / | / | / | /
CC(=O)c1ccc(-c2ccc(C(=O)NC3CC(C)(C)NC(C)(C)C3)o2)cc1 | i | i | i | i | i | / | / | / | / | / | /
CN(CC(=O)Nc1ccc(F)cc1)C(=O)CN1C(=O)NC2(CCCc3ccccc32)C1=O (stereo not drawn) | i | i | i | i | i | / | / | / | / | / | /
Cc1c(C)n(C)c2ccc(C(=O)NCCCN3CCN(c4ccc(F)cc4)CC3)cc12 | i | i | i | i | i | / | / | / | / | / | /
Cc1cccc(OCC(=O)Nc2ccc(S(=O)(=O)N3CCN(C)CC3)cc2)c1 | i | i | i | i | i | / | / | / | / | / | /
Cc1ccc(CNC(=O)CSc2nc3c(sc4ccccc43)c(=O)n2CCCN2CCCC2)cc1 | -5.8* | i | i | i | i | i | i | 8.0%* | 69%* | 43%* | i
COc1cccc(Nc2ccc([N+](=O)[O-])c3nonc23)c1 | i | i | i | i | i | / | / | / | / | / | /
CN1CCN(c2ccc(CNC(=O)c3cc4ccccc4o3)cc2)CC1 | -5.3* | i | i | i | i | i | i | i | 32%* | i | i
Cc1ccc(C)c(OCCn2ccnc2)c1 | i | i | i | i | i | / | / | / | / | / | /
CN1CCN(NC(=O)C2CC2)CC1 | i | i | i | i | i | / | / | / | / | / | /
CCN(c1ccc(NC(=O)c2ccc(Cl)nc2)cc1)C(C)C | -6.5* | i | i | i | i | i | i | i | i | i | i
CN(C(=O)CCCN1CCCC1=O)C1CCCN(Cc2ccccc2F)C1 (stereo not drawn) | -5.1* | i | i | i | i | i | i | i | i | i | i
COc1ccc(C2C(C(C)=O)=C(O)C(=O)N2c2ccc(O)cc2)cc1 (stereo not drawn) | i | i | i | i | i | / | / | / | / | / | /
CCOC(=O)CN1N=C(/C=C/c2ccccc2)CCC1=O | i | i | i | i | i | / | / | / | / | / | /
O=C(c1ccc(Cl)c(S(=O)(=O)N2CCOCC2)c1)N(c1ccccn1)C1CCCCC1 | -6* | i | i | i | i | 170%* | i | 30%* | i | i | /
COc1ccc(NC(=O)CNC(=O)c2nn(-c3ccc(OC)cc3OC)c(=O)c3ccccc23)c(OC)c1 | i | i | i | i | i | / | / | / | / | / | /
Cc1cc2oc3cc(NCCC4CCCN4C)ccc3c(=O)c2cc1C (stereo not drawn) | -5.9* | i | i | i | i | i | 84%* | -11%* | 76%* | 50%* | i
O=C(O)CCCCCN1C(=O)C(O)=C(C(=O)/C=C/c2ccccc2)C1c1cccc([N+](=O)[O-])c1 (stereo not drawn) | i | i | i | 17* | i | i | i | 9.5%* | i | i | 39%*
CN(C)S(=O)(=O)c1cccc(COC(=O)c2ccc3c(c2)OCO3)c1 | i | i | i | i | i | / | / | / | / | / | /
c1ccc(COc2ccccc2CNC23CC4CC(CC(C4)C2)C3)cc1 | -6.3* | i | i | 25* | i | 922%* | i | 196%* | 73%* | 65%* | 266%*
